Test results taken from ChEMBL document CHEMBL4004830 (J Med Chem, 2017).
Activity calls are given as the source filed them. The calls are words filed in the database; no cut-off is given here.

Columns and labels:
CDK9/cyclin T1 = CDK9/cyclin T1 (Homo sapiens, UniProt P50750); test: Inhibition of CDK9/cyclin T1 (unknown origin) in presence of [gamma-33P]-ATP […]; assay type: protein-complex assay; conditions: read-out: Ki(app)
MDA-MB-453 = test: Growth inhibition of human MDA-MB-453 cells after 72 hrs by MTT assay; assay type: functional; conditions: MDA-MB-453, 72 h
Procedure, shortened: (§1)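 72 h antiproliferation assay, resazurin read-out for MV4-11 and MTT read-out for MDA-MB-453; values from at least two replicates.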

MV4-11 = test: Growth inhibition of human MV4-11 cells after 72 hrs by resazurin assay; assay type: functional; conditions: MV4-11, 72 h; procedure, shortened: as §1
[1] = target: Cyclin-dependent kinase 7/ cyclin H (Homo sapiens) (UniProt P51946+P50613); test: (§2) Inhibition of CDK7/cyclin H (unknown origin) in presence of [gamma-33P]-ATP […]; assay type: protein-complex assay
[2] = target: Cyclin-dependent kinase 1/cyclin B1 (Homo sapiens) (UniProt P06493+P14635); test: (§3) Inhibition of CDK1/cyclin B (unknown origin) in presence of [gamma-33P]-ATP […]; assay type: protein-complex assay
[3] = target: Cyclin-dependent kinase 7/ cyclin H (Homo sapiens, UniProt P50613); test: as §2; assay type: protein-complex assay; conditions: read-out: Ki(app)
[4] = target: Cyclin-dependent kinase 1/cyclin B1 (Homo sapiens, UniProt P06493); test: as §3; assay type: protein-complex assay; conditions: read-out: Ki(app)
CDK2/Cyclin A2 = CDK2/Cyclin A2 (Homo sapiens, UniProt P24941); test: (§4) Inhibition of CDK2/cyclin A (unknown origin) in presence of [gamma-33P]-ATP […]; assay type: protein-complex assay; conditions: read-out: Ki(app)
[5] = target: CDK2/Cyclin A2 (Homo sapiens) (UniProt P24941+P20248); test: as §4; assay type: protein-complex assay
CDK6/cyclin D3 = CDK6/cyclin D3 (Homo sapiens, UniProt Q00534); test: Inhibition of CDK6/cyclin D3 (unknown origin) in presence of [gamma-33P]-ATP […]; assay type: protein-complex assay; conditions: read-out: Ki(app)
[6] = target: Cyclin-dependent kinase 4/cyclin D1 (Homo sapiens, UniProt P11802); test: Inhibition of CDK4/cyclin D1 (unknown origin) in presence of [gamma-33P]-ATP […]; assay type: protein-complex assay; conditions: read-out: Ki(app)
[7] = target: Receptor-type tyrosine-protein kinase FLT3 (Homo sapiens) (UniProt P36888); test: Inhibition of recombinant human N-terminal GST-tagged Flt3 (564 to end amino acid residues) expressed in baculovirus infected Sf21 insect cells assessed as residual activity at 10 uM; values are per cent of control
[8] = target: Serine/threonine-protein kinase pim-1 (Homo sapiens) (UniProt P11309); test: Inhibition of recombinant full-length human N-terminal GST-tagged Pim-1 expressed in Escherichia coli assessed as residual activity at 10 uM; values are per cent of control
[9] = target: Dual specificity tyrosine-phosphorylation-regulated kinase 1A (Rattus norvegicus) (UniProt Q63470); test: Inhibition of recombinant rat N-terminal GST-tagged DYRK1A (1 to 499 amino acid residues) expressed in Escherichia coli assessed as residual activity at 10 uM; values are per cent of control
Homo sapiens = organism: Homo sapiens; test: Inhibition of SGK (unknown origin) assessed as residual activity at 10 uM; values are per cent of control
[10] = target: MAP kinase-interacting serine/threonine-protein kinase 2 (Homo sapiens) (UniProt Q9HBH9); test: Inhibition of recombinant full-length human N-terminal His6-tagged Mnk2 expressed in baculovirus infected Sf21 insect cells assessed as residual activity at 10 uM; values are per cent of control
[11] = target: Homeodomain-interacting protein kinase 2 (Homo sapiens) (UniProt Q9H2X6); test: Inhibition of recombinant human N-terminal His6-tagged HIPK2 (165 to 564 amino acid residues) expressed in baculovirus infected Sf21 insect cells assessed as residual activity at 10 uM; values are per cent of control
[12] = target: Fibroblast growth factor receptor 1 (Homo sapiens) (UniProt P11362); test: Inhibition of recombinant human N-terminal GST-tagged FGFR1 (456 to 765 amino acid residues) expressed in baculovirus infected Sf21 insect cells assessed as residual activity at 10 uM; values are per cent of control
[13] = target: Death-associated protein kinase 1 (Homo sapiens) (UniProt P53355); test: Inhibition of recombinant human N-terminal GST-tagged DAPK1 (1 to 296 amino acid residues) expressed in baculovirus infected Sf21 cells assessed as residual activity at 10 uM; values are per cent of control
[14] = target: Vascular endothelial growth factor receptor 3 (Homo sapiens) (UniProt P35916); test: Inhibition of recombinant human N-terminal GST-tagged Flt4 (800 to end amino acid residues) expressed in baculovirus infected Sf21 insect cells assessed as residual activity at 10 uM; values are per cent of control
[15] = target: Dual specificity tyrosine-phosphorylation-regulated kinase 1B (Homo sapiens) (UniProt Q9Y463); test: Inhibition of DYRK1B (unknown origin) assessed as residual activity at 10 uM; values are per cent of control
Sequence of Dual specificity tyrosine-phosphorylation-regulated kinase 1B (Homo sapiens) (Q9Y463 whole entry, looked up): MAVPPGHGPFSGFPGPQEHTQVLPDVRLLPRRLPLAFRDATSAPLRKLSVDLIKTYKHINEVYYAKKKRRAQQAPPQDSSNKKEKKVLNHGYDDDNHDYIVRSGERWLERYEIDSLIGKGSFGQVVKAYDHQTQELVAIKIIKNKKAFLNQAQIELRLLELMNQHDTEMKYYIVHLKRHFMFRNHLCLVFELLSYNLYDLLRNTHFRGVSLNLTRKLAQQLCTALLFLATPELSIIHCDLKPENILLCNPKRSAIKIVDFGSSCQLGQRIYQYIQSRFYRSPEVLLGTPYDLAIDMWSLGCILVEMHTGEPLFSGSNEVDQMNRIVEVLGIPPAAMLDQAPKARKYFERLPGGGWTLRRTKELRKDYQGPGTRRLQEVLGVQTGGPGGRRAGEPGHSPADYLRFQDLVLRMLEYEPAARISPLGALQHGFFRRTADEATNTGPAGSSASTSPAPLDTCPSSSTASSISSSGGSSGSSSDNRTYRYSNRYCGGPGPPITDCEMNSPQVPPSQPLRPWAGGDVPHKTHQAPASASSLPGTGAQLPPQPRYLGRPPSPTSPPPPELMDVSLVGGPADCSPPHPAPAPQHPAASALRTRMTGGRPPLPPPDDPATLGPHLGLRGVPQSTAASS

Sequence of Cyclin-dependent kinase 7/ cyclin H (P51946 whole entry): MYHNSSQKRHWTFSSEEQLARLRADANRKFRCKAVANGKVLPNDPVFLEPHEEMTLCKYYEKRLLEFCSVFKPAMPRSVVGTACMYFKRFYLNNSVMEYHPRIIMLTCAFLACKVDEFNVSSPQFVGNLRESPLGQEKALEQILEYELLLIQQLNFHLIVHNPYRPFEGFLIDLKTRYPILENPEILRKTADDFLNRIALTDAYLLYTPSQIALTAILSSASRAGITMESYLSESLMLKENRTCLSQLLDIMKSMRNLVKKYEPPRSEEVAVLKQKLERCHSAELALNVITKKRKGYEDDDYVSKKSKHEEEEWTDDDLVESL
Sequence of Cyclin-dependent kinase 7/ cyclin H (P50613 whole entry): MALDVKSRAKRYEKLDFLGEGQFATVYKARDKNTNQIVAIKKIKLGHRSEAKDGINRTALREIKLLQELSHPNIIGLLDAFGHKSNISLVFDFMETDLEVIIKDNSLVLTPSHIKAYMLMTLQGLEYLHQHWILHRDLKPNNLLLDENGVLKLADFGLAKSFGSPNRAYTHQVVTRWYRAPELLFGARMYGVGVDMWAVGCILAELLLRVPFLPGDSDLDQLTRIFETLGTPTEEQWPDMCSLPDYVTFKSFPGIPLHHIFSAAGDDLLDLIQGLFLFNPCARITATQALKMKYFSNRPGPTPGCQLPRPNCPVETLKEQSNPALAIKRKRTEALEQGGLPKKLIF
Sequence of Cyclin-dependent kinase 4/cyclin D1 (P11802 whole entry): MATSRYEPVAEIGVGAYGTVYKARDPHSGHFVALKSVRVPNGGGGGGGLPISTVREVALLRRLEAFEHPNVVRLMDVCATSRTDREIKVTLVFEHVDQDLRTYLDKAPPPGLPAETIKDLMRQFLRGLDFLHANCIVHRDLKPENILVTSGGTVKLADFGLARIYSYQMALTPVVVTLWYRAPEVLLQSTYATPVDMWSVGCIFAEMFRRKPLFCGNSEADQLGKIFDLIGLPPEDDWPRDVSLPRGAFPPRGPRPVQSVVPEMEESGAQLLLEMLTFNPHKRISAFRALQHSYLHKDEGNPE
Sequence of Cyclin-dependent kinase 4/cyclin D1 (P24385 whole entry, further chain): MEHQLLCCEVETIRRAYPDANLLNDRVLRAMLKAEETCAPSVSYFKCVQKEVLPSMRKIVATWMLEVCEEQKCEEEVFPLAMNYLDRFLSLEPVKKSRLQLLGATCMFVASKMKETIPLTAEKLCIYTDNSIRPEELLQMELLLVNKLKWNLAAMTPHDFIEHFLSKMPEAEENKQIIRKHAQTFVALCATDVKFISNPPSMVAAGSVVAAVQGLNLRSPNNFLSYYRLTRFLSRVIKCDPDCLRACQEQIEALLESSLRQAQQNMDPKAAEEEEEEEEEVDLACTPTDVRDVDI
Sequence of CDK6/cyclin D3 (P30281 whole entry): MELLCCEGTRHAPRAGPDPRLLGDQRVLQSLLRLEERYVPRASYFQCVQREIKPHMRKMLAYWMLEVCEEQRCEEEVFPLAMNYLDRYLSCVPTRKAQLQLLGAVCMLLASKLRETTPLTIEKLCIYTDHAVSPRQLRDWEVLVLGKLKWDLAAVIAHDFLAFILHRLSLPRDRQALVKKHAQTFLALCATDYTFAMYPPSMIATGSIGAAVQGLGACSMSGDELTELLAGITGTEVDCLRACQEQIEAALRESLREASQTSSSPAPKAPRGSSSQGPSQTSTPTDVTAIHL
Sequence of CDK6/cyclin D3 (Q00534 whole entry): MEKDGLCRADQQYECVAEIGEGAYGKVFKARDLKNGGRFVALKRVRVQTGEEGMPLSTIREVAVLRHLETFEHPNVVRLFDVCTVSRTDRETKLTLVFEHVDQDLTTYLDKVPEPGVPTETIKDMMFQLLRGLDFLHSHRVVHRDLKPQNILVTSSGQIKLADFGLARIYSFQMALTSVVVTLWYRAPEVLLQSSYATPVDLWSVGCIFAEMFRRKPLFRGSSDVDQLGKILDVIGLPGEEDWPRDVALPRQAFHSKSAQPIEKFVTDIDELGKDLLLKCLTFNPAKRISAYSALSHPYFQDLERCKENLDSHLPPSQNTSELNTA
Sequence of CDK9/cyclin T1 (O60563 whole entry): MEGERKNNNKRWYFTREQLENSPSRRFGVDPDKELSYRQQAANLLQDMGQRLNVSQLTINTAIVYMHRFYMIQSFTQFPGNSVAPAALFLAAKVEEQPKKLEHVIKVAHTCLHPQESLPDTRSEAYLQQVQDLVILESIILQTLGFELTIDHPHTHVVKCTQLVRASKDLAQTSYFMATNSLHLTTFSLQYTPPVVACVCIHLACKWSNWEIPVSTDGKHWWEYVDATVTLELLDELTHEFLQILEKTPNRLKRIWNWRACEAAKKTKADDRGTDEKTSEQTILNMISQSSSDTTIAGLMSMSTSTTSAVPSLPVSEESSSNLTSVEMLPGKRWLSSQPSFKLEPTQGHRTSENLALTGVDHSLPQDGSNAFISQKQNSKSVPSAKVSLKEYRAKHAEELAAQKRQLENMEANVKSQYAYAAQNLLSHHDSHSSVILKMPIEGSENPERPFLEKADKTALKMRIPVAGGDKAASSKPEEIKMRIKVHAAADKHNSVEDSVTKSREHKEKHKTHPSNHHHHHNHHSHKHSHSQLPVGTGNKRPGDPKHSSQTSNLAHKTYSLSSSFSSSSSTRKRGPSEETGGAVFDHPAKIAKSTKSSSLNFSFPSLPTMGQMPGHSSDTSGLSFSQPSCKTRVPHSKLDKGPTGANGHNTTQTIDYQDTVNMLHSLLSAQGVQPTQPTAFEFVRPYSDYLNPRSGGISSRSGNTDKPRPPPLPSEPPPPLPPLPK
Sequence of CDK9/cyclin T1 (P50750 whole entry): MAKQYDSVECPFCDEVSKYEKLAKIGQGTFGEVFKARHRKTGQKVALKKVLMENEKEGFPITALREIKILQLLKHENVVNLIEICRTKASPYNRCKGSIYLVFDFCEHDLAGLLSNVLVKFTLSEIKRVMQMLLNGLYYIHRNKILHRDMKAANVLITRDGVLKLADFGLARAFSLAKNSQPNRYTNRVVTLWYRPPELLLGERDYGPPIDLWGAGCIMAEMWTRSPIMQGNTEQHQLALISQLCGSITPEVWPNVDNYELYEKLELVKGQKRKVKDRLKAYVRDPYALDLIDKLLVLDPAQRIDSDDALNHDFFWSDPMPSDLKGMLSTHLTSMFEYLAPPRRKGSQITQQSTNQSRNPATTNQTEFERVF
Sequence of Cyclin-dependent kinase 1/cyclin B1 (Homo sapiens) (P06493 whole entry, looked up): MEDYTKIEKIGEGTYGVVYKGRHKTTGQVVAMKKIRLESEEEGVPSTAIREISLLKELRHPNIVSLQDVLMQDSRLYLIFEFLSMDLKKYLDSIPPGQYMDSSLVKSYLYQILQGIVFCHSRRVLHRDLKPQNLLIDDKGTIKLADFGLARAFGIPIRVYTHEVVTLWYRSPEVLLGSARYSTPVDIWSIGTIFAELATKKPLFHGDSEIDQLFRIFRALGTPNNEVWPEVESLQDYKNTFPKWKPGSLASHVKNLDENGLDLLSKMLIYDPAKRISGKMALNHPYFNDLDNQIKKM
Sequence of Cyclin-dependent kinase 1/cyclin B1 (Homo sapiens) (P14635 whole entry, looked up): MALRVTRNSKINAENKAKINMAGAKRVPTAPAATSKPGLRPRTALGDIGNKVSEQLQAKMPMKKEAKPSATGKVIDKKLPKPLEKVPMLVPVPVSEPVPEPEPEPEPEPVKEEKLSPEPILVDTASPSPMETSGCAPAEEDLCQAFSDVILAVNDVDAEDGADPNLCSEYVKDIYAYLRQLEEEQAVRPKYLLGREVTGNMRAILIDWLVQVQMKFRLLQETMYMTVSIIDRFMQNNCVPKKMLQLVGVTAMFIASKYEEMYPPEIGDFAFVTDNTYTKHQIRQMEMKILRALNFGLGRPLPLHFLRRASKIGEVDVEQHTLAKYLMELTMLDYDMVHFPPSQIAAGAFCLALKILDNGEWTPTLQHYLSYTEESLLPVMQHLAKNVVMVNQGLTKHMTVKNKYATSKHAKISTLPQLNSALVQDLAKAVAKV
Sequence of Cyclin-dependent kinase 1/cyclin B1 (P06493 whole entry): as the sequence (P06493 whole entry, looked up) above
Sequence of Cyclin-dependent kinase 1/cyclin B1 (P14635 whole entry, further chain): as the sequence (P14635 whole entry, looked up) above

Compound | Ki (CDK9/cyclin T1) [nM] | GI50 (MDA-MB-453) [nM] | GI50 (MV4-11) [nM] | Ki [3] [nM] | Ki [4] [nM] | further results
FC(F)(F)c1nc(NC2CCCC2)sc1-c1ccnc(Nc2ccc(N3CCOCC3)cn2)n1 | > 5000 | 415 | 69 | – | – | Ki(app) [1]: inactive; Ki(app) [2]: inactive
Cc1nc(NC2CCCC2)sc1-c1ccnc(Nc2ccc(N3CCN(C)CC3)cn2)n1 | – | 130 | 9 | 865 | – | –
Cc1nc(NC(C)C)sc1-c1ccnc(Nc2ccc(N3CCN(C)CC3)cn2)n1 | – | 618 | 75 | 760 | – | –
Cc1nc(N(C)C2CCCC2)sc1-c1ccnc(Nc2ccc(N3CCNCC3)cn2)n1 | – | 402 | 285 | 3200 | – | –
Cc1nc(NC2CCCC2)sc1-c1ccnc(Nc2ccccn2)n1 | > 5000 | 4380 | 300 | – | – | –
Cc1nc(NC(C)C)sc1-c1ccnc(Nc2ccc(N3CCNCC3)cn2)n1 | – | 31 | 93 | 775 | – | –
Cc1nc(NC2CCCC2)sc1-c1ccnc(Nc2ccc(N3CCC(N)CC3)cn2)n1 | – | 55 | 13 | 1190 | – | –
Cc1nc(N(C)c2ccccc2)sc1-c1ccnc(Nc2ccc(N3CCN(C)CC3)cn2)n1 | – | 150 | 421 | > 5000 | > 5000 | –
CCN1CCN(c2ccc(Nc3nccc(-c4sc(NC5CCCC5)nc4C)n3)nc2)CC1 | – | 287 | 9 | 780 | – | –
Cc1nc(Nc2ccccc2)sc1-c1ccnc(Nc2ccc(N3CCN(C)CC3)cn2)n1 | > 5000 | 494 | 508 | – | – | Ki(app) [5]: inactive; Ki(app) [1]: inactive; Ki(app) [2]: inactive
CCN1CCN(Cc2ccc(Nc3nccc(-c4sc(NC5CCCC5)nc4C)n3)nc2)CC1 | – | 69 | 19 | 211 | > 5000 | –
FC(F)(F)c1nc(NC2CCCC2)sc1-c1ccnc(Nc2ccc(N3CCNCC3)cn2)n1 | – | 81 | 2 | 194 | – | –
Cc1nc(NC2CCCC2)sc1-c1nc(Nc2ccc(N3CCN(S(C)(=O)=O)CC3)cn2)ncc1F | > 5000 | 2810 | 2630 | – | – | Ki(app) [1]: inactive; Ki(app) [2]: inactive
Cc1nc(NC(C)C)sc1-c1ccnc(Nc2ccc(N3CCOCC3)cn2)n1 | > 5000 | 115 | 32 | > 5000 | > 5000 | –
CC(=O)N1CCN(c2ccc(Nc3nccc(-c4sc(NC(C)C)nc4C)n3)nc2)CC1 | – | 344 | 2070 | 4390 | – | –
Cc1nc(NC2CCCC2)sc1-c1nc(Nc2ccc(N3CCCNCC3)cn2)ncc1F | – | 83 | 29 | 815 | > 5000 | –
CC(=O)N1CCN(c2ccc(Nc3nccc(-c4sc(NC5CCCC5)nc4C)n3)nc2)CC1 | – | 591 | 24 | 3450 | – | –
Cc1nc(NC2CCCC2)sc1-c1ccnc(Nc2ccc(N3CCCCC3)cn2)n1 | > 5000 | 7040 | 191 | – | – | Ki (CDK2/Cyclin A2): > 5000 nM; Ki(app) [1]: inactive; Ki(app) [2]: inactive

Further compounds by falling GI50 (MDA-MB-453), results first:

Ki (CDK9/cyclin T1) [nM] | GI50 (MDA-MB-453) [nM] | GI50 (MV4-11) [nM] | Ki [3] [nM] | Ki [4] [nM] | Compound | further results
– | 8110 | 15 | > 5000 | > 5000 | CC(=O)N1CCN(c2ccc(Nc3ncc(F)c(-c4sc(NC5CCCC5)nc4C)n3)nc2)CC1 | –
> 5000 | 6860 | 328 | – | – | CC(=O)N1CCN(c2ccc(Nc3nccc(-c4sc(N(C)C5CCCC5)nc4C)n3)nc2)CC1 | Ki(app) [1]: inactive
– | 3360 | 20 | > 5000 | > 5000 | Cc1nc(N(C)C2CCCC2)sc1-c1ccnc(Nc2ccc(N3CCN(C)CC3)cn2)n1 | –
> 5000 | 1440 | 290 | > 5000 | 4350 | Cc1nc(NC2CCCC2)sc1-c1nc(Nc2ccc(N3CCOCC3)cn2)ncc1F | –
– | 938 | 255 | 1160 | > 5000 | Cc1nc(NC(C)C)sc1-c1ccnc(Nc2ccc(N3CCCNCC3)cn2)n1 | –
– | 780 | 53 | 790 | – | Cc1nc(NC2CCCC2)sc1-c1nc(Nc2ccc(N3CCNCC3)cn2)ncc1F | –
– | 622 | 10 | 630 | – | CCN1CCN(Cc2ccc(Nc3ncc(F)c(-c4sc(NC5CCCC5)nc4C)n3)nc2)CC1 [ULECACICLIB] | Ki(app) [2]: inactive
– | 420 | 1 | 189 | – | CN1CCN(c2ccc(Nc3nccc(-c4sc(NC5CCCC5)nc4C(F)(F)F)n3)nc2)CC1 | –
> 5000 | 373 | 714 | > 5000 | > 5000 | Cc1nc(N(C2CCCC2)C2CCCC2)sc1-c1ccnc(Nc2ccc(N3CCNCC3)cn2)n1 | Ki (CDK6/cyclin D3): 539 nM; Ki (CDK2/Cyclin A2): > 5000 nM; Ki [6]: 71 nM
> 5000 | 336 | 4 | 1900 | – | O=CN1CCN(c2ccc(Nc3nccc(-c4sc(NC5CCCC5)nc4C(F)(F)F)n3)nc2)CC1 | –
– | 279 | 56 | 1660 | – | Cc1nc(Nc2ccccc2)sc1-c1ccnc(Nc2ccc(N3CCNCC3)cn2)n1 | Ki (CDK2/Cyclin A2): > 5000 nM
1320 | 215 | 176 | 2640 | 1100 | Cc1nc(NC2CCCC2)sc1-c1ccnc(Nc2ccc(N3CCN(S(C)(=O)=O)CC3)cn2)n1 | Ki (CDK6/cyclin D3): 55 nM; Ki (CDK2/Cyclin A2): 77 nM; Ki [6]: 7 nM
505 | 202 | 73 | 2020 | 2330 | Cc1nc(NC2CCCC2)sc1-c1nc(Nc2ccc(N3CCN(C)CC3)cn2)ncc1F | Ki (CDK6/cyclin D3): 3 nM; Ki (CDK2/Cyclin A2): 103 nM; residual activity [7]: < 10%; residual activity [8]: < 10%; residual activity [9]: < 10%; residual activity (Homo sapiens): < 10%; Ki [6]: 1 nM; residual activity [10]: < 10%; residual activity [11]: < 10%; residual activity [12]: < 10%; residual activity [13]: < 10%; residual activity [14]: < 10%; residual activity [15]: < 10%
– | 102 | 29 | 282 | – | Cc1nc(NC2CCCC2)sc1-c1ccnc(Nc2ccc(N3CCCNCC3)cn2)n1 | –
> 5000 | 77 | 12 | 2610 | – | CC(=O)N1CCN(c2ccc(Nc3nccc(-c4sc(NC5CCCC5)nc4C(F)(F)F)n3)nc2)CC1 | –
> 5000 | 66 | 13 | 685 | – | CCN1CCN(c2ccc(Nc3ncc(F)c(-c4sc(NC5CCCC5)nc4C)n3)nc2)CC1 | Ki(app) [2]: inactive
